Each block holds one compound with its values, some of them ahead of it.
Columns and labels:
[1] = system: CHP-212-R(mix) and resistant monoclonal sublines R1-R6 (heterozygous USP7 V517F); assay: Cell viability assay; settings: for sensitivity of the resistant cells to other agents: SRB, 3 days exposure (Fig. 1d)
V517Y^CD = V517Y^CD (Homo sapiens, UniProt Q93009, V517Y); assay: Isothermal titration calorimetry; type: binding; settings: ITC, USP7_V517Y^CD
How it was run: (§1)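 His-tagged USP7 catalytic-domain mutants were expressed from pET28 in E. coli BL21(DE3), induced with 0.5 mM IPTG overnight at 17 °C, then purified by Ni–NTA and desalting. Protein was titrated with test compound on a MicroCal PEAQ-ITC at 25 °C, using an initial 0.5 μL injection then 20 injections of 2 μL. Kd came from a single-site binding model fit.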

V517G^CD = V517G^CD (Homo sapiens, UniProt Q93009, V517G); assay: Isothermal titration calorimetry; type: binding; settings: ITC, USP7_V517G^CD
How it was run: as §1

[2] = system: CHP-212.V517F.KI#1 and CHP-212.V517F.KI#2 cells; assay: Cell viability assay; type: cell-based, human; settings: CHP-212 V517F knock-in vs WT
V517F^CD = V517F^CD (Homo sapiens, UniProt Q93009, V517F); assay: Isothermal titration calorimetry; type: binding; settings: ITC, compared to the control groups (WT)
USP7_V517F^CD = USP7_V517F^CD (Homo sapiens, UniProt Q93009, V517F); assay: Ub-AMC in vitro enzyme assay; type: biochemical; settings: 50 nM USP7_V517F^CD, up to 0.5 μM USP7-797 or 1 μM FT671
[3] = system: LNCaP V517F.KI#1 and V517F.KI#2 cells; assay: Cell viability assay; type: cell-based, human; settings: LNCaP.V517F.KI vs WT
[4] = system: c-caspase-3, c-caspase-7, c-PARP, p53, p21, Rad18, DNMT1, UHRF1 in CHP-212 resistant variants; type: cell-based, human; settings: resistant variants relative to the parent cells, 48 h, Western blotting
How it was run: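 CHP-212 parental and resistant cells were treated with test compound, 48 h for caspase-3/-7, cleaved caspases and PARP1, or 24 h for p53, p21, Rad18, DNMT1 and UHRF1. Lysis was in SDS buffer (50 mM Tris-HCl pH 6.8, 2% SDS, 100 mM DTT) with 15 min boiling, followed by SDS-PAGE on 7.5–12.5% gels. Primary antibodies were used at 1:1000 with HRP secondaries. Blots were repeated three times.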

V517I^CD = V517I^CD (Homo sapiens, UniProt Q93009, V517I); assay: Isothermal titration calorimetry; type: binding; settings: ITC
How it was run: as §1

V517A^CD = V517A^CD (Homo sapiens, UniProt Q93009, V517A); assay: Isothermal titration calorimetry; type: binding; settings: ITC
How it was run: as §1

Capan-1.V517F.OE cells = settings: Capan-1.V517F.OE vs WT.OE
[5] = system: USP4, USP8, USP9X, USP12, USP15, and USP34; settings: cited from earlier work
CHP-212 R(mix) cells = assay: Cell cycle distribution by flow cytometry; type: cell-based, human; settings: 24 h treatment

Chain of USP7_V517F^CD (Q93009 208-560 V517F): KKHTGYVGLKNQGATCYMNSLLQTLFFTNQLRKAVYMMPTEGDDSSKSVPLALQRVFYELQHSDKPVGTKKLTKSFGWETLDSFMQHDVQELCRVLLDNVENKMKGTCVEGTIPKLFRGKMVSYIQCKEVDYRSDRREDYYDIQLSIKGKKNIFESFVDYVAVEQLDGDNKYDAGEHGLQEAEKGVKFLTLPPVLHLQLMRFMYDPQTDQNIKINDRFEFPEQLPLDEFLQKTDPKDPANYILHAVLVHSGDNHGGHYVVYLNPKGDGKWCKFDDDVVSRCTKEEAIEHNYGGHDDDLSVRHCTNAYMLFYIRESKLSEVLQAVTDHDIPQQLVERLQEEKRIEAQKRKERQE
Chain of V517F^CD (Q93009 208-560 V517F): as above
Chain of V517G^CD (Q93009 208-560 V517G): as the sequence (Q93009 208-560 V517F) above, with F310G counted along it
Chain of V517I^CD (Q93009 208-560 V517I): as the sequence (Q93009 208-560 V517F) above, with F310I counted along it
Chain of V517A^CD (Q93009 208-560 V517A): as the sequence (Q93009 208-560 V517F) above, with F310A counted along it
Chain of V517Y^CD (Q93009 208-560 V517Y): as the sequence (Q93009 208-560 V517F) above, with F310Y counted along it

Compound: COc1cccc2c1C(=O)c1c(O)c3c(c(O)c1C2=O)C[C@@](O)(C(=O)CO)C[C@@H]3O[C@H]1C[C@H](N)[C@H](O)[C@H](C)O1 [Adriamycin]
sensitivity of the resistant cells to other agents [1]: maintained sensitivity

Compound: COc1ncnc(C2CC2)c1-c1ncc2cnn(Cc3ccc(-c4nc(C(F)(F)F)cn4C(C)C)cc3)c2n1 [KSQ4279]
sensitivity of the resistant cells to other agents [1]: maintained sensitivity

Compound: CC(C)C[C@H](NC(=O)[C@H](Cc1ccccc1)NC(=O)c1cnccn1)B(O)O [bortezomib]
sensitivity of the resistant cells to other agents [1]: maintained sensitivity

Compound: CC[C@]1(O)C[C@H]2CN(CCc3c([nH]c4ccccc34)[C@@](C(=O)OC)(c3cc4c(cc3OC)N(C=O)[C@H]3[C@@](O)(C(=O)OC)[C@H](OC(C)=O)[C@]5(CC)C=CCN6CC[C@]43[C@@H]65)C2)C1 [VCR]
sensitivity of the resistant cells to other agents [1]: maintained sensitivity

Compound: CC(=O)O[C@H]1C(=O)[C@@]2(C)[C@H]([C@H](OC(=O)c3ccccc3)[C@]3(O)C[C@H](OC(=O)[C@H](O)[C@@H](NC(=O)c4ccccc4)c4ccccc4)C(C)=C1C3(C)C)[C@]1(OC(C)=O)CO[C@@H]1C[C@@H]2O [Taxol]
sensitivity of the resistant cells to other agents [1]: maintained sensitivity

Compound: NS(=O)(=O)OC[C@@H]1C[C@@H](n2ccc3c(N[C@H]4CCc5ccccc54)ncnc32)C[C@@H]1O [MLN4924]
sensitivity of the resistant cells to other agents [1]: maintained sensitivity

affinity compared to wild-type USP7 (V517Y^CD): decreases significantly
affinity compared to wild-type USP7 (V517G^CD): remain essentially unchanged
fold decreased binding affinity of USP7_V517F (V517F^CD): 67 fold
inhibition of V517F enzyme activity (USP7_V517F^CD): failed to inhibit
affinity compared to wild-type USP7 (V517I^CD): remain essentially unchanged
affinity compared to wild-type USP7 (V517A^CD): remain essentially unchanged
fold higher IC50 (Capan-1.V517F.OE cells): 48 fold
Compound: O=C(C[C@@H](C(F)F)n1ccc(F)n1)N1CCC(O)(Cn2cnc3c(cnn3-c3ccc(F)cc3)c2=O)CC1 [FT671]
fold reduction in sensitivity / higher IC50 than parental cells ([1]; resistant sublines vs parental CHP-212 cells): 83–213 fold
sensitivity reduction [2]: 88–106 fold
sensitivity reduction [3]: 121- to 146 fold
activation of apoptosis-related proteins (c-caspase-3, c-caspase-7, c-PARP) [4]: reduced activation
response of other USP family members to FT671 [5]: resistant
cell-cycle distribution of resistant variants (CHP-212 R(mix) cells): not profoundly altered

Source: publication PMC11909274 (Nature Communications, 2025)
